# Source: PubChem (several laboratories)
# LYP inh 2 = blocks human PTPN22 phosphatase activity; inhibition, % at 2 µM; recombinant LYP catalytic domain, DiFMUP fluorescence; 96,000 compounds, 0.21% hits; Q9Y2R2;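 active = inhibition at 2 µM at or above a set limit, the screen mean plus 3 SD, cut at about 24% in these data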
# HIV Rev-RRE inh = HIV Rev-RRE protein-RNA interaction inhibition. P05866. Rev peptide-RRE RNA binding, FRET. inhibition, % at 8 µM. 97,000 compounds, 0.79% hits;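 active = inhibition above the screen-wide mean plus 3 SD, cut at about 35% in these data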
# Target sequence (P05866 whole entry, looked up): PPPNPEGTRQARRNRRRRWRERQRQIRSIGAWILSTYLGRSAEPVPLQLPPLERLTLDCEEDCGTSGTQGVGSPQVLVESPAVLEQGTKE
#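 Test system: labelled RRE RNA duplex and labelled Rev peptide. Times: 5 min compound–RNA preincubation, then 15 min with peptide, 25 °C. Doses: single-dose 8 µM. Measured by: FRET, excitation 480 nm, emission 540 nm donor and 671 nm acceptor. Measure: % inhibition of FRET ratio versus controls.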
# FAK blocker = inhibitors of human focal adhesion kinase; Q05397; biochemical FAK kinase activity assay; inhibition, %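 (tested at 7 µM)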; 97,000 compounds, 0.84% hits; AID 727; in the data active = inhibition above about 19%
# LYP act = LYP (human) phosphatase activation. activation, % at 2 µM. recombinant LYP, DiFMUP fluorescence; 0 = plate median, 100 = signal doubled. 96,000 compounds, 0.11% hits. AID 697;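 active = activation at 2 µM above a set limit, the mean plus 5 SD, cut at about 37% in these data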
# Hits are given with their value; 0 = inactive; [ ] = remark or other dose. Hits are enriched below; roughly 1.8% of the tested compounds scored in any of these assays.
SMILES,LYP inh 2,HIV Rev-RRE inh,FAK blocker,LYP act
CSc1cc(C)n(-c2ccccc2)c(=S)c1C(C)=O,0,0,0,0
O=C(CCCSc1nnnn1-c1ccccc1)c1ccc(F)cc1,0,0,0,0
CCc1ccc(/C(C)=N\Nc2ccc([N+](=O)[O-])cc2)cc1,0,52,0,0
COc1cc(-c2nnc(SCC(=O)/C(C#N)=C(\C)N)o2)cc(OC)c1OC,0,0,0,0
Cc1ccc(Cc2nnc3n(-c4cccc(C)c4)nc(C(=O)c4ccccc4)n3c2=O)cc1,0,0,0,0
Cc1ccc(-c2onc3ccc(C4(C)OCCO4)cc23)cc1,0,0,0,0
CCOc1ccccc1N(CC(=O)Nc1ccccc1C(=O)NCc1ccco1)S(C)(=O)=O,0,0,0,0
COCCCn1c(N)c(-c2nc3ccccc3n2C)c2nc3ccccc3nc21,0,58,0,0
Cc1cc(/C=C2/SC(=S)N(c3cccc(Cl)c3)C2=O)c(C)n1-c1cccnc1,0,39,0,0
CCOC(=O)SC1=N/C(=C\c2ccc(N(C)C)cc2)C(=O)S1,0,101[fluorescence artefact?],0,0
CC(/C=N/NC(=O)c1cc(-c2ccncc2)nc2ccccc12)=C\c1ccco1,0,0,0,0
O=c1cc(-c2ccccc2)[nH]n1-c1ccc([N+](=O)[O-])cc1,0,0,0,0
O=c1c(O)c(-c2cccs2)oc2ccc(Cl)cc12,0,102[fluorescence artefact?],0,0
O=C(N/N=C/c1cc(Br)ccc1O)C(=O)Nc1ccccc1OC(F)(F)C(F)F,0,49,0,0
Cc1ccc(S(=O)(=O)N(C)c2ccc(OCC(=O)O)cc2)cc1,0,0,0,0
CN1CC=C2C(C#N)=C(N)C(C#N)(C#N)C(c3ccsc3)C2C1 (centres undefined),0,56,0,0
Cc1nnc(SCC(=O)N/N=C/c2cn(-c3ccccc3)nc2-c2ccccc2)n1-c1ccccc1,25,0,0,0
Cc1ccc(CNC(=O)c2ccccc2N)cc1,60,0,0,0
CCOCCc1nnc(NC(=O)C(CC)c2ccccc2)s1 (centres undefined),0,0,0,0
Cc1cccc(S(=O)(=O)c2c(N)n(Cc3ccco3)c3nc4ccccc4nc23)c1,0,74,0,0
CCCCN(CCCC)S(=O)(=O)c1ccc(NC(=O)Cc2cccs2)cc1,0,0,0,0
COc1ccc(N=C2C(=Nc3ccc(OC)cc3)N(c3ccc(N(C)C)cc3)C(=S)N2c2ccc(OC)cc2)cc1,0,0,0,0
CN1/C(=C\C=Nc2ccc3ccccc3c2)C(C)(C)c2ccccc21,0,63,0,0
Cc1ccc(C)c2nc3sc(C(=O)N4CCCc5ccccc54)c(N)c3cc12,0,62,0,0
CCCC1C2CN(C(C)C)CC=C2C(C#N)=C(N)C1(C#N)C#N (centres undefined),0,70,0,0
SMILES,LYP inh 2,HIV Rev-RRE inh,FAK blocker,LYP act
COc1ccc(C2=CSC3=C(C(=O)c4cccc(S(=O)(=O)N(C)C)c4)CCN23)cc1,0,0,0,0
CCN(CC)c1ccc2c(c1)OC(N)=C(C#N)C2c1cccnc1 (centres undefined),0,121[fluorescence artefact?],0,0
Cc1ccc2oc3nc(C)c(C(=O)Nc4cccc(C(F)(F)F)c4)cc3c(=O)c2c1,31,0,0,0
Cc1nc(-n2[nH]c3c(c2=O)CCCC3)[nH]c(=O)c1Cc1ccccc1,0,86[fluorescence artefact?],0,0
Cc1ccc(C(=O)Nc2onc(C)c2C#N)cc1,0,0,0,0
CCCc1nn(C)c2c1C(c1cccnc1)C(C#N)=C(N)O2 (centres undefined),0,0,0,0
CN(C)c1ccc(/C=C(\C#N)C(=O)Nc2nc3c(s2)CCN(Cc2ccccc2)C3)cc1,0,104[fluorescence artefact?],0,0
Cc1cccc(NC(=O)CSc2nc3ccccc3c3nc(CCc4c(C)n[nH]c4C)nn23)c1,0,0,0,0
Cc1ccc(S(=O)(=O)c2c(N)n(Cc3ccco3)c3nc4ccccc4nc23)cc1,0,60,0,0
CCOC(=O)c1sc(N)c(C#N)c1COC(=O)CNC(=O)c1ccccc1,0,51,0,0
Cc1ccc(CNc2ccc3c(c2)OCO3)c(C)c1,0,90[fluorescence artefact?],0,0
CCCn1nc(-c2ccccc2)c2nc3ccccc3nc21,0,94[fluorescence artefact?],0,0
Cn1c(-c2c(N)n(C3CCCC3)c3nc4ccccc4nc23)nc2ccccc21,0,58,0,0
S=C(Nc1ccc(N2CCOCC2)cc1)Nc1ccc2nc(-c3ccco3)c(-c3ccco3)nc2c1,0,104[fluorescence artefact?],0,0
Cn1c(-c2c(N)n(CCCc3ccccc3)c3nc4ccccc4nc23)nc2ccccc21,0,45,0,0
COc1ccc(C(=O)Nc2nnc(-c3ccco3)s2)cc1,0,0,0,0
CCOC(=O)c1sc2cccc(F)c2c1N,0,0,0,0
O=C(O)CCCCCNc1nc(=S)[nH]c2ccccc12,27,0,0,0
CCOc1ccc(N(CC(=O)Nc2ccccc2C(=O)NCc2ccco2)S(C)(=O)=O)cc1,41,0,0,0
CCOC(=O)C1=C(C)NC2=C(C(=O)CC(c3cccs3)C2)C1c1cccs1 (centres undefined),0,0,21,0
CCC(C)(C)NC(=O)C(c1ccc(OC)cc1)N(Cc1cccs1)C(=O)CCC(=O)Nc1cc(C)on1 (centres undefined),0,0,0,0
Cc1ccc(S(=O)(=O)Nc2nc3ccccc3nc2NCc2ccco2)cc1,0,46,0,0
CCNC(=S)NNC(=O)c1cccn(Cc2ccc(Cl)cc2Cl)c1=O,60,0,0,0
CCNc1ccccc(C(=O)/C=C/c2ccc3c(c2)OCO3)c1=O,0,55,0,0
O=C(NNC1CC(=O)N(c2ccc3c(c2)OCCO3)C1=O)c1ccccc1 (centres undefined),0,0,0,0
SMILES,LYP inh 2,HIV Rev-RRE inh,FAK blocker,LYP act
CC(C)OC(=O)c1c2nc3ccccc3nc2n2c1[nH]c(=O)c1ccccc12,0,69,0,0
O=C1CC(=O)N(CCc2ccc(F)cc2)C(=O)N1,0,0,0,0
CCCc1cc(C(=O)OC)c(NC(=O)c2cc(C)on2)s1,0,0,0,0
CCNc1ccc(Br)cc(C(=O)/C=C/c2ccccc2Cl)c1=O,0,77[fluorescence artefact?],0,0
CCOC(=O)C(Sc1ncnc2c1sc1nc(N3CCOCC3)c3c(c12)CCCC3)c1ccccc1 (centres undefined),0,0,0,0
CCOC(=O)c1cn2c3c(c(F)c(F)cc3c1=O)SC(N1CCOCC1)=N2,0,0,0,0
Cc1ccc(N2C(=O)C3C(C2=O)C(C(=O)c2ccc(Cl)cc2)N2CCCC32)cc1 (centres undefined),0,62,0,0
COc1ccc(Cn2cc(F)c(=O)n(CCC(C)C)c2=O)cc1[N+](=O)[O-],0,0,0,0
CCOC(=O)N1CC=C2C(C#N)=C(N)C(C#N)(C#N)[C@H](c3ccsc3)[C@H]2C1,0,0,0,0
CCOc1ccc(OCC)c(-c2c(=O)n(OCc3ccccc3C(=O)OC)c3ccccc3[n+]2[O-])c1,0,0,0,0
